From ChEMBL document CHEMBL4304834, “3-Amino-chromanes and Tetrahydroquinolines as Selective 5-HT2B, 5-HT7, or σ1 Receptor Ligands” (ACS Med Chem Lett, 2019)

Assays:
D(3) dopamine receptor = D(3) dopamine receptor (Homo sapiens, UniProt P35462); assay: Displacement of [3H]-N-methylspiperone from human recombinant dopamine D3 receptor expressed in HEKT cells at 10 uM after 90 mins by microbeta scintillation counting method relative to control; assay type: cell-based
How it was run: (§1)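 Radioligand binding run by the NIMH Psychoactive Drug Screening Program. […] Otherwise Ki comes from sigmoidal curve fits of triplicate measurements in a single experiment, or is averaged over repeated experiments each run in triplicate.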

[1] = target: 5-hydroxytryptamine receptor 7 (Homo sapiens, UniProt P34969); assay: Displacement of [3H]-LSD from human recombinant 5-HT7 receptor expressed in stable HEK cells after 90 mins by microbeta scintillation counting method; assay type: cell-based
How it was run: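 Run by NIMH Psychoactive Drug Screening Program. Otherwise, competition binding curves are generated and pKi is taken from a sigmoidal curve fit. Data are either triplicate measurements within one experiment, with the error from the fit, or the mean of repeated experiments, each run in triplicate.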

Histamine H2 receptor = Histamine H2 receptor (Homo sapiens, UniProt P25021); assay: Displacement of [125I]-Iodoaminopotentidine from human recombinant histamine H2 receptor expressed in stable HEK cells after 90 mins by microbeta scintillation counting method; assay type: cell-based; how it was run: as §1
[2] = target: T1, Beta-3 adrenergic receptor (Homo sapiens, UniProt P13945); assay: Displacement of [3H]-CGP12177 from human recombinant adrenergic Beta3 receptor expressed in Flp-In HEK cells at 10 uM after 90 mins by microbeta scintillation counting method relative to control; assay type: cell-based; how it was run: as §1
Target sequence in this assay (P13945 whole entry, looked up): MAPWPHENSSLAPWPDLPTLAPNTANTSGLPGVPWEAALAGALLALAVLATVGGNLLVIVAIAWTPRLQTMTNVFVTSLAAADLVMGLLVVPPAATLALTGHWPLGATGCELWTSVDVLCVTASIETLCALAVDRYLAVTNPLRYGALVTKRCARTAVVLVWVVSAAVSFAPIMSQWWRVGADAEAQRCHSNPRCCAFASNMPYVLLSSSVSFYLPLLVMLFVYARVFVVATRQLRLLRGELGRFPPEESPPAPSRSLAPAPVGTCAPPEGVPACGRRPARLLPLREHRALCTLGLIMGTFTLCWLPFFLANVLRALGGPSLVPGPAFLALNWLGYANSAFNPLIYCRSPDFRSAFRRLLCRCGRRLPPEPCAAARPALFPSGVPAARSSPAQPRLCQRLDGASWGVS

[3] = target: T2, Muscarinic acetylcholine receptor M2 (Homo sapiens) (UniProt P08172); assay: Displacement of [3H]-QNB/[3H]-NMS from human recombinant Muscarinic acetylcholine M2 receptor expressed in stable CHO cells at 10 uM after 90 mins by microbeta scintillation counting method relative to control; assay type: cell-based
T2 sequence (whole entry): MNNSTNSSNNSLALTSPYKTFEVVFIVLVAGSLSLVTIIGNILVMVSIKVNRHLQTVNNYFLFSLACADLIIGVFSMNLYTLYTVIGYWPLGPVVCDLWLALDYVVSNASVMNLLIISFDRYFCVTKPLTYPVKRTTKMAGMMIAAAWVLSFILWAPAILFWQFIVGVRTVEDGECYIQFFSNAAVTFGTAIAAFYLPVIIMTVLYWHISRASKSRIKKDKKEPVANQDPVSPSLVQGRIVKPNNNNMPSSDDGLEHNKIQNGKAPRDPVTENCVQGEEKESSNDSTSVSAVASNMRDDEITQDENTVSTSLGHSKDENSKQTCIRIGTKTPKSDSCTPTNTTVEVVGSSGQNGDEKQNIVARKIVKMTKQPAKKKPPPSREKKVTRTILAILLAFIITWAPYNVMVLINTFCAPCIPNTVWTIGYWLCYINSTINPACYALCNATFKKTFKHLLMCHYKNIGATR

[4] = target: T1, Beta-3 adrenergic receptor; assay: Displacement of [3H]-CGP12177 from human recombinant adrenergic Beta3 receptor expressed in Flp-In HEK cells after 90 mins by microbeta scintillation counting method; assay type: cell-based; how it was run: as §1
Target sequence in this assay (P13945 whole entry): as the sequence (P13945 whole entry, looked up) above

[5] = target: 5-hydroxytryptamine receptor 6 (Homo sapiens, UniProt P50406); assay: Displacement of [3H]-LSD from human recombinant 5-HT6 receptor expressed in stable HEK cells at 10 uM after 90 mins by microbeta scintillation counting method relative to control; assay type: cell-based; how it was run: as §1
Mu-type opioid receptor = Mu-type opioid receptor (Homo sapiens, UniProt P35372); assay: Displacement of [3H]-DAMGO from human recombinant MOR receptor expressed in stable HEK cells after 90 mins by microbeta scintillation counting method; assay type: cell-based; how it was run: as §1
[6] = target: Sodium-dependent dopamine transporter (Homo sapiens, UniProt Q01959); assay: Displacement of [3H]-Win35428 from human recombinant DAT receptor expressed in stable HEK cells after 90 mins by microbeta scintillation counting method; assay type: cell-based
How it was run: (§2)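 Radioligand binding was run by the NIMH Psychoactive Drug Screening Program. Compounds were first screened at 10 μM. Those giving ≥50% binding were taken to full competition curves. Ki is reported as pKi from a sigmoidal curve fit of triplicate measurements in a single experiment; the error is the curve-fit error.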

[7] = target: Beta-2 adrenergic receptor (Homo sapiens, UniProt P07550); assay: Displacement of [3H]-CGP12177 from human recombinant adrenergic Beta2 receptor expressed in Flp-In HEK cells after 90 mins by microbeta scintillation counting method; assay type: cell-based; how it was run: as §1
[8] = target: T3, Muscarinic acetylcholine receptor M4 (Homo sapiens, UniProt P08173); assay: Displacement of [3H]-QNB/[3H]-NMS from human recombinant Muscarinic acetylcholine M4 receptor expressed in stable CHO cells after 90 mins by microbeta scintillation counting method; assay type: cell-based; how it was run: as §2
T3 sequence (P08173 whole entry): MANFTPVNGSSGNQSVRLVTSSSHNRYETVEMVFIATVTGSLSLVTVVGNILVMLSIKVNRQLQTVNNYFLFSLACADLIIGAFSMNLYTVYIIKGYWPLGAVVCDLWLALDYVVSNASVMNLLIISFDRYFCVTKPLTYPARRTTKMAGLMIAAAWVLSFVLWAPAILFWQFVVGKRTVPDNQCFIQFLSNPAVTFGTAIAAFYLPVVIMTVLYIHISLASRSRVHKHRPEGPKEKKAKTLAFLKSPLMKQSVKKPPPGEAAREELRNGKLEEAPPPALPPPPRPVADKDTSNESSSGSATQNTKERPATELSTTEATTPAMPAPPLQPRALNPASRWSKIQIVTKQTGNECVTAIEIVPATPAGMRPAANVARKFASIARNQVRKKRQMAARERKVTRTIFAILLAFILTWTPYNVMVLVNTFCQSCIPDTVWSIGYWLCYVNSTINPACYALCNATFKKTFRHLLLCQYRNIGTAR

[9] = target: T4, 5-hydroxytryptamine receptor 3A (Homo sapiens, UniProt P46098); assay: Displacement of [3H]-GR65630 from human recombinant 5-HT3 receptor expressed in HEKT cells after 90 mins by microbeta scintillation counting method; assay type: cell-based; how it was run: as §1
T4 sequence (P46098 whole entry): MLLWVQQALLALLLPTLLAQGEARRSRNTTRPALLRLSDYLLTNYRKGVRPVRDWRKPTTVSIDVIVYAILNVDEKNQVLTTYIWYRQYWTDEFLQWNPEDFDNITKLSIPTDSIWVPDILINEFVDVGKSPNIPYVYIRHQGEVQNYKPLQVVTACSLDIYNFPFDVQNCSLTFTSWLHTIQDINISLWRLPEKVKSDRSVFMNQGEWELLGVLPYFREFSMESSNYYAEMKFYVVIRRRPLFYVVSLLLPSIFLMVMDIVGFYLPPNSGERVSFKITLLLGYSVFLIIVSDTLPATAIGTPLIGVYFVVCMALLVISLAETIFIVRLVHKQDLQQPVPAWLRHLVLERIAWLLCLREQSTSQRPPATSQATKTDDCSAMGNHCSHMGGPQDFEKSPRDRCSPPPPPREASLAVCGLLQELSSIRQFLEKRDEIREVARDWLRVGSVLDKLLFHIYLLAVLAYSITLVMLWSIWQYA

[10] = Displacement of [3H]-PK11195 from PBR receptor in rat brain after 90 mins by microbeta scintillation counting method; assay type: tissue-based
How it was run: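 Radioligand binding run by the NIMH Psychoactive Drug Screening Program. Otherwise Ki comes from sigmoidal curve fits of triplicate measurements in a single experiment, or is averaged over repeated experiments each run in triplicate.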

Chain of 5-hydroxytryptamine receptor 6 (P50406 whole entry): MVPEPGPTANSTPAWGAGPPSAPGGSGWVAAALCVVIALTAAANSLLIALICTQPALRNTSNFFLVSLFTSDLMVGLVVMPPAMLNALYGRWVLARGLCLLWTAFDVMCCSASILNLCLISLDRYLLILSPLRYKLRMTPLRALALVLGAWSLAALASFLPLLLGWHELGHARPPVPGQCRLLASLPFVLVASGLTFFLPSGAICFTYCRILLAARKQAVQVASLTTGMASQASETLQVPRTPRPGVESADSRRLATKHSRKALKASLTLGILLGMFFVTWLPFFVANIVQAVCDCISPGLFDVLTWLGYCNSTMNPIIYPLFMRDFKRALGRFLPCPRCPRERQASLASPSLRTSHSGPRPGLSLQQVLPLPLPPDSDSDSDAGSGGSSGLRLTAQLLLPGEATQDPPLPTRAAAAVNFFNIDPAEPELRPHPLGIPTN
Chain of Mu-type opioid receptor (P35372 whole entry): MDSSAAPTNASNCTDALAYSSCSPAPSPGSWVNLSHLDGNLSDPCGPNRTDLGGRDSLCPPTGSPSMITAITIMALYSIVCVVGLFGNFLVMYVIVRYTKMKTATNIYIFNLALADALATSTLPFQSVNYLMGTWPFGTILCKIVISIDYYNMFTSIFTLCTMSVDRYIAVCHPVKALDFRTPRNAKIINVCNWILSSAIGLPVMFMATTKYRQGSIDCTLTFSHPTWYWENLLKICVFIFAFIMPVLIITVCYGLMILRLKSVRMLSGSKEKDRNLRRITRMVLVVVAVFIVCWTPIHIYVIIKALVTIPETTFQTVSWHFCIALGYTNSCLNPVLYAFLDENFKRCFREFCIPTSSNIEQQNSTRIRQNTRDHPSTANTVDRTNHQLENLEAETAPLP
Chain of Sodium-dependent dopamine transporter (Q01959 whole entry): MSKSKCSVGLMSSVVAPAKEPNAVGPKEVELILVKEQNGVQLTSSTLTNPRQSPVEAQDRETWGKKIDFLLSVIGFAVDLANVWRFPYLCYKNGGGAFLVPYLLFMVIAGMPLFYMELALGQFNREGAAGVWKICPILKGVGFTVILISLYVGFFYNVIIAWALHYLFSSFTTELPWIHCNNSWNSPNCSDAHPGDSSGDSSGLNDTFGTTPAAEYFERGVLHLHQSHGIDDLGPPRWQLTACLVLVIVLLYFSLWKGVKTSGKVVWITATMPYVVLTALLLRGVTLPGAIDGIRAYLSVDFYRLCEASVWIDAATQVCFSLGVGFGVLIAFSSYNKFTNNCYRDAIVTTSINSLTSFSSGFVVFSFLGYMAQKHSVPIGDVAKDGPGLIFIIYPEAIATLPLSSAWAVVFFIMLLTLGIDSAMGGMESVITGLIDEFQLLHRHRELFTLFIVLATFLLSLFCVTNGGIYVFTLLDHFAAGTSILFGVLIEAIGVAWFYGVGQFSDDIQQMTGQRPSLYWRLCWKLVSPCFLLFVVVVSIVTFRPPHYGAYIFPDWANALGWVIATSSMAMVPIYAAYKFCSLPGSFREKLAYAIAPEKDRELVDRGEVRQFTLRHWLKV
Chain of D(3) dopamine receptor (P35462 whole entry): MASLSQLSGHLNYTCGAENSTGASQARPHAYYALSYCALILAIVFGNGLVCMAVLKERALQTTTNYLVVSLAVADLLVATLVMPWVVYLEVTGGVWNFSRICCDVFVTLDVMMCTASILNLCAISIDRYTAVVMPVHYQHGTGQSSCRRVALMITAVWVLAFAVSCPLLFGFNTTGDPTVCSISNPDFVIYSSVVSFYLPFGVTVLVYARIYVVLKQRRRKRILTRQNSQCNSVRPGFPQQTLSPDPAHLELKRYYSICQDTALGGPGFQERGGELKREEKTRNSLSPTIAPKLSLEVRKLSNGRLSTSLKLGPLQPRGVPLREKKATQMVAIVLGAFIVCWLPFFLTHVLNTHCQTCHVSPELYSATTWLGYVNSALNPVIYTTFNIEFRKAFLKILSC
Chain of Histamine H2 receptor (P25021 whole entry): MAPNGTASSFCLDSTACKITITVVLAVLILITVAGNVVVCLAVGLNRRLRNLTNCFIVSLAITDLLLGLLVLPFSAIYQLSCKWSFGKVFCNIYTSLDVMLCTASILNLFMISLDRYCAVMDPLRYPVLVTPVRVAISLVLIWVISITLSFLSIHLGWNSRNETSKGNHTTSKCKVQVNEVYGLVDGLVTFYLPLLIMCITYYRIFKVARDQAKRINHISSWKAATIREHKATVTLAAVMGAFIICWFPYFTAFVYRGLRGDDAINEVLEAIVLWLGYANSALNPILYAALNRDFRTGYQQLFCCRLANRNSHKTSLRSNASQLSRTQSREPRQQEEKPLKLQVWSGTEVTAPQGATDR
Chain of 5-hydroxytryptamine receptor 7 (P34969 whole entry): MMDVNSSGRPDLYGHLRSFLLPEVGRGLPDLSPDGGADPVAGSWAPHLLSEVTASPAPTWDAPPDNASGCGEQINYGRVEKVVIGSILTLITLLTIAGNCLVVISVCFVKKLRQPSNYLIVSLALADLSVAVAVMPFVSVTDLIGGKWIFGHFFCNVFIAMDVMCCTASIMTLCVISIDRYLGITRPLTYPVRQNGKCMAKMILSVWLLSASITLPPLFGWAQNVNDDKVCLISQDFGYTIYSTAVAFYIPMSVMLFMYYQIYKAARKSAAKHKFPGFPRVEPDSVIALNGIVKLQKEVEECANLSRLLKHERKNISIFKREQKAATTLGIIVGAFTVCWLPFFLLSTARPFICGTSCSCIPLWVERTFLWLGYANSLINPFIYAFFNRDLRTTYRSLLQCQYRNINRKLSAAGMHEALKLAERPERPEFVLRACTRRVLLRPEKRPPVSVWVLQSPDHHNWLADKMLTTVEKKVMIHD
Chain of Beta-2 adrenergic receptor (P07550 whole entry): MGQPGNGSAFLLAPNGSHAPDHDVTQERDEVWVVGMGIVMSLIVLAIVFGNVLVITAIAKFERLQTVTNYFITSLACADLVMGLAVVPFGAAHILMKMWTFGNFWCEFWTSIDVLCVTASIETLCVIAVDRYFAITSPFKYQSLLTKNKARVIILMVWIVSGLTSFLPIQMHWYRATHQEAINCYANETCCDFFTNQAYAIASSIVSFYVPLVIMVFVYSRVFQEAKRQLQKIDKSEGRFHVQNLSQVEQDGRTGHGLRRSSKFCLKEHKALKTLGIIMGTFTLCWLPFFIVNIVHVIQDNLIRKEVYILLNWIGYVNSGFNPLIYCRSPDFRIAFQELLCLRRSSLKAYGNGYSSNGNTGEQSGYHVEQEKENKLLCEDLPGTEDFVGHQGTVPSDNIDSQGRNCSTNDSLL

Row | Ki ([1]; read-out: Ki) | SMILES | inhibition (D(3) dopamine receptor) | Ki ([1]; read-out: pKi (converted)) | Ki (Histamine H2 receptor) | inhibition [2] | inhibition [3] | Ki [4] | inhibition [5] | Ki (Mu-type opioid receptor) | Ki [6] | Ki [7] | Ki [8] | Ki [9] | pKi [10]
1 | – | CC[C@H]1c2cc(OC)ccc2CC[C@@]1(C)N (racemic) | < 50% | > 10 µM | > 10 µM | < 50% | < 50% | > 10 µM | < 50% | 2 µM | 5.01 µM | 5.01 µM | > 10 µM | > 10 µM | < 5
2 | – | CC[C@H]1c2cc(C)ccc2OC[C@@]1(C)N (racemic) | < 50% | > 10 µM | > 10 µM | < 50% | < 50% | > 10 µM | < 50% | > 10 µM | > 10 µM | > 10 µM | > 10 µM | > 10 µM | < 5
3 | – | CC[C@H]1c2ccccc2N(c2ccccc2)C[C@@]1(C)N (racemic) | – | 1 µM | > 10 µM | – | – | 1 µM | – | > 10 µM | 3.16 µM | > 10 µM | > 10 µM | > 10 µM | –
4 | 0.0063 µM | C[C@@]12CN(c3ccccc3)c3ccccc3[C@@H]1CCN2 (racemic) | – | – | 2 µM | – | – | > 10 µM | – | > 10 µM | > 10 µM | > 10 µM | > 10 µM | > 10 µM | –
5 | – | COc1cc(OC)c2c(c1)OC[C@@]1(C)NCC[C@@H]21 (racemic) | < 50% | 1.26 µM | > 10 µM | < 50% | < 50% | > 10 µM | < 50% | > 10 µM | > 10 µM | 0.575 µM | > 10 µM | > 10 µM | < 5
